Results taken from the RNAGym collection of RNA variant scans (doi:10.1126/science.aae0568).
Fewer inactive variants are shown than the library holds.

B1: tRNA (parent)
chain: GUUCCGUUGGCGUAAUGGUAACGCGUCUCCCUCCUAAGGAGAAGACUGCGGGUUCGAGUCCCGUACGGAACG

Variants of: B1
Assay: yeast fitness relative to wild type (ratio to wild type); higher = fitter; tRNA-Arg(CCU), competitive growth, 37 C, YPD
How it was run: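 Gene amplicons from the start population and from each of six end populations were read by 100-nucleotide paired-end sequencing. Those end populations came from pooled Saccharomyces cerevisiae strains carrying tRNA-Arg(CCU) gene variants at the native locus, competed in YPD at 37°C for 24 hours. Fitness relative to wild type was worked out from changes in genotype frequencies. Genotypes needed ≥ 100 starting reads, and estimates < 0.5 were set to 0.5.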
In the case of C27A A57G, the yeast fitness is reported as 0.787. For C46A G68U, the yeast fitness was 0.824. In the case of C11U U19G C27U U47C A70U, the yeast fitness is reported as ≤ 0.5. For C11G G12A C30G C31G U32A C66U, the yeast fitness was ≤ 0.5. In the case of C11U A21U A45U, the yeast fitness is reported as 1.15. In the case of G9A U26A A43U, the yeast fitness is reported as 0.616. For C5G A40G U54A, the yeast fitness was 0.579. For U2C U13A G39C C60G A70U, the yeast fitness was 0.537. With G44U A45U G63C the yeast fitness was ≤ 0.5. With G41C U64C the yeast fitness was 0.896. In the case of G44C C49G, the yeast fitness is reported as 0.741. For C29A U35A G67C, the yeast fitness was ≤ 0.5. U28A C46G G56A gave a yeast fitness of 0.676. With G41C G51A the yeast fitness was 0.844. In the case of G10A A21G C29A U53C C61G G67A A69C, the yeast fitness is reported as ≤ 0.5. For C11U U16C C27G C34G G67A, the yeast fitness was ≤ 0.5. Work on C27U A43C A69U yielded a yeast fitness of 0.882. A43U C46U A69U gave a yeast fitness of 0.807. Work on A15G U26C yielded a yeast fitness of 0.802. In the case of U2A A15C G58C, the yeast fitness is reported as ≤ 0.5. In the case of A21C C30A A43G C61U, the yeast fitness is reported as ≤ 0.5. In the case of C11G A14C C33G A45U C62G A65G, the yeast fitness is reported as ≤ 0.5. With U3A A37U C66A the yeast fitness was ≤ 0.5. For G6A C33U C49A G58C A69U, the yeast fitness was ≤ 0.5. In the case of U8C C24G U26C, the yeast fitness is reported as ≤ 0.5. With C30U G39A C61G C62G the yeast fitness was ≤ 0.5. For G17A C34A A40G C66U, the yeast fitness was 0.524. A15G G50A G56A showed a yeast fitness of 0.552. With U8G C27U C62G the yeast fitness was ≤ 0.5. With A21U C34G U64A the yeast fitness was ≤ 0.5. With U7A U8G C30G the yeast fitness was ≤ 0.5. In the case of C22U U26C G63U, the yeast fitness is reported as ≤ 0.5. In the case of A43G G63C G68A, the yeast fitness is reported as ≤ 0.5. For C34A C46U C61G, the yeast fitness was ≤ 0.5. C49G C66U gave a yeast fitness of 0.781. G18C G51A C66A gave a yeast fitness of 0.537. C31U C66U A69U showed a yeast fitness of 0.807. In the case of C11G A20G C62A, the yeast fitness is reported as ≤ 0.5. In the case of A40U A45U G63A, the yeast fitness is reported as 0.689. In the case of G10C U26A G38A A40U, the yeast fitness is reported as ≤ 0.5. Variant C4U U26G G44A has a yeast fitness of 0.591. In the case of G17A C22U C29A A36G A45U, the yeast fitness is reported as ≤ 0.5. G12A C24G U26G G39C C49G gave a yeast fitness of 0.511. For U2C U19C A37G C49A A69C, the yeast fitness was ≤ 0.5. For U13C C31G C33A C66A, the yeast fitness was ≤ 0.5. For U13G G25A, the yeast fitness was 0.973. With A15U G25C the yeast fitness was 0.583. G6A U26C A69U showed a yeast fitness of 0.664. With A36G A37U A42U A70G the yeast fitness was ≤ 0.5. Work on U8C C30U C31A C33G C60A yielded a yeast fitness of 0.586. In the case of C30A C33A C62A, the yeast fitness is reported as ≤ 0.5. U2G C4U C55U gave a yeast fitness of 0.679. U19A C55G showed a yeast fitness of 0.559. In the case of G18A C24U G68C, the yeast fitness is reported as 0.538. In the case of A14U A21G G39C A45G, the yeast fitness is reported as ≤ 0.5. With U2A A15C the yeast fitness was 0.685. In the case of C55G A57U C62U C66U, the yeast fitness is reported as ≤ 0.5. With C27G C49A A57U the yeast fitness was ≤ 0.5. C46A showed a yeast fitness of 0.999. With U3A C30U G50C the yeast fitness was ≤ 0.5. With U28A G48A C61A the yeast fitness was ≤ 0.5. With C49U A65G the yeast fitness was 0.942. With A20C C34U U47G C60U C62G the yeast fitness was ≤ 0.5. C22A U47C C55G gave a yeast fitness of 0.536. Work on C11A C31A C61A yielded a yeast fitness of 0.563. Work on G18A yielded a yeast fitness of 0.76. With C49U G51C C55A the yeast fitness was 0.618. With G9C U26C C34G A37G C60G A65C the yeast fitness was ≤ 0.5. With U47A C49G A69U the yeast fitness was 0.577. For G17C G52A G56A A65U A70G, the yeast fitness was ≤ 0.5. For C5G U19G C22U U32C A65C, the yeast fitness was ≤ 0.5. In the case of A40U C55G, the yeast fitness is reported as 0.664. With C11U A45C A70U the yeast fitness was 0.582. For C11A A37C C49G C66A, the yeast fitness was ≤ 0.5. For C11G C61G C62G, the yeast fitness was ≤ 0.5. For U26A C29G G58A A70C, the yeast fitness was 0.631. In the case of G10A C49A C61U, the yeast fitness is reported as ≤ 0.5. In the case of G23C C27A G56A A57U A69U, the yeast fitness is reported as ≤ 0.5. In the case of C11U G50C, the yeast fitness is reported as 0.759. In the case of U26A C49U C60U A69G, the yeast fitness is reported as ≤ 0.5. For G39A A43U A57G, the yeast fitness was 0.562. For G23C U47A A57G G58C, the yeast fitness was ≤ 0.5. In the case of U3C C4U C55U, the yeast fitness is reported as 0.699. In the case of U32G A45C G56A C66U, the yeast fitness is reported as ≤ 0.5. For C29A C55A, the yeast fitness was ≤ 0.5. In the case of C31A C46A, the yeast fitness is reported as 0.853. Work on A20G G41A G67C yielded a yeast fitness of 0.601. With C30U U35C A43C G67U the yeast fitness was ≤ 0.5. In the case of A40U A42U C49G G51A C66A G68C, the yeast fitness is reported as ≤ 0.5. For C24U C34U C46U, the yeast fitness was ≤ 0.5. For G41A U64C A65C, the yeast fitness was ≤ 0.5. With G56A A65C A69C the yeast fitness was ≤ 0.5. For U13A C31A G44A A57G A65C A70U, the yeast fitness was ≤ 0.5. With C4A C11U A14G A40G G50C the yeast fitness was ≤ 0.5. Work on G10A U16A G68A yielded a yeast fitness of 0.567. In the case of G18C G41A A42C G50C A70G, the yeast fitness is reported as ≤ 0.5. Work on U16C A43C yielded a yeast fitness of 1.01. G12A G18A A21U G41A showed a yeast fitness of 0.877. For A15C C30A A57G A69C, the yeast fitness was ≤ 0.5. In the case of U19C C22G G25C C33U G39C C62G, the yeast fitness is reported as ≤ 0.5. With G6A A37G U53G the yeast fitness was ≤ 0.5. G6C C27A gave a yeast fitness of 0.84. G6C C27G gave a yeast fitness of 0.567. For U2C G17C G23A G52A C61U, the yeast fitness was ≤ 0.5. In the case of G12A C29U U64A, the yeast fitness is reported as ≤ 0.5. For U2G C22U A40U, the yeast fitness was ≤ 0.5. Work on U28C C61U yielded a yeast fitness of 0.874. With A14G C22U C34U G51C G58A the yeast fitness was ≤ 0.5. In the case of U13C A14U C46U G48A C55U G68U, the yeast fitness is reported as ≤ 0.5. With C11U G12A C24U U47C the yeast fitness was ≤ 0.5. In the case of G41A G44C, the yeast fitness is reported as 0.671. In the case of C31G C33G C49U C60G C66A, the yeast fitness is reported as ≤ 0.5. In the case of C4G U7G U59G G63C, the yeast fitness is reported as ≤ 0.5. A20G C31U A65U gave a yeast fitness of 0.695. In the case of G6A C31A U47G C62A, the yeast fitness is reported as ≤ 0.5. Work on A20U G38A yielded a yeast fitness of 0.69. In the case of A14G C34G C61A, the yeast fitness is reported as ≤ 0.5. In the case of G10A A21U A70C, the yeast fitness is reported as ≤ 0.5. For A14C U26C A36G, the yeast fitness was ≤ 0.5. In the case of U2G C4U C22U C27U A37C, the yeast fitness is reported as ≤ 0.5. With C11U C30U C55G the yeast fitness was 0.541. Variant U35C A45U G68A has a yeast fitness of 0.668. In the case of C24A U47A A70U, the yeast fitness is reported as ≤ 0.5. Variant C27G A65C has a yeast fitness of 0.641. For U19A C27U G44C G48C C66U, the yeast fitness was ≤ 0.5. For G17A C22A C60U C61U, the yeast fitness was ≤ 0.5. Variant A21U U28C C31U has a yeast fitness of 0.637. C24A C29G A43C C60U showed a yeast fitness of 0.648. In the case of C31G G38C A43U C62G, the yeast fitness is reported as ≤ 0.5. In the case of C11A C31U G56A G58C, the yeast fitness is reported as 0.595. Work on C22A A37C yielded a yeast fitness of 0.641. U8G C46G showed a yeast fitness of 0.593. With U19A A20U G51C the yeast fitness was 0.836. With C11A C27G U35A A43U U54C A65G G68A the yeast fitness was ≤ 0.5. With C4G C34G A65G the yeast fitness was ≤ 0.5. In the case of U8G U26A G67C, the yeast fitness is reported as ≤ 0.5. For A45U G48A C55A A65C, the yeast fitness was ≤ 0.5. For U2A G9A U19C A69C, the yeast fitness was 0.685. For C30U A37C, the yeast fitness was 0.729. U2A C46A A70C gave a yeast fitness of 0.705. U19C U32G showed a yeast fitness of 0.655. In the case of A21C U26A C46U C55U, the yeast fitness is reported as 0.608. In the case of C11G C49U G63A, the yeast fitness is reported as ≤ 0.5. For U2G C11U C55G, the yeast fitness was ≤ 0.5. Work on C22U G48A yielded a yeast fitness of 0.89. In the case of A20U C29U C30U U59A G67A, the yeast fitness is reported as ≤ 0.5. Work on U2G A69G yielded a yeast fitness of 0.975. In the case of A20C G56A A70U, the yeast fitness is reported as 0.91. C4G A15U A37U gave a yeast fitness of 0.541. For C24G A40C A69C, the yeast fitness was ≤ 0.5. In the case of U2A C66A, the yeast fitness is reported as 0.704. In the case of C5A C24G U26A C29G A43U, the yeast fitness is reported as ≤ 0.5. For C5G U8C A21C C33U U59G, the yeast fitness was ≤ 0.5. In the case of A14C C30G C46U G48A U54G, the yeast fitness is reported as ≤ 0.5. Work on U19C A40C U53A yielded a yeast fitness of 0.532. For A36C C49U, the yeast fitness was 0.557. In the case of C11U U53G, the yeast fitness is reported as 0.608. With U19A A20G C24U A43G G48C the yeast fitness was ≤ 0.5. Work on C27G C30U yielded a yeast fitness of 0.619. Work on U2C U53G yielded a yeast fitness of 0.598. With U7G A15C C24U U32C A43G G51A U54C G67C the yeast fitness was ≤ 0.5. For A20C A36U A65U, the yeast fitness was ≤ 0.5. G41C G58A gave a yeast fitness of 0.948. Work on G12A G23C C55G A69C yielded a yeast fitness of 0.561. Variant C5G A69C has a yeast fitness of 0.932. With G18C C31A the yeast fitness was 0.634. Variant C22G C31U A65G has a yeast fitness of 0.867.
